Bioassay records from PubChem.
Shown are actives, neighbours in structure and some others; about 2.6% of the full set was active somewhere.
PolyA inh: inhibitors of polyadenylation in S. cerevisiae; 300,000 tested, 0.02% active; activity score, % at 12 µM; S. cerevisiae SKY197-pL101 polyadenylation reporter, beta-gal luminescence; efflux-impaired pdr1/pdr3 knockout yeast; score 100 = 6 SD above DMSO;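 active means lowest replicate activity score at least 50, where 100 means six control SD above control mean; inconclusive means lowest score under 50 but half or more replicates reach 50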;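 further: yeast exposed to compound for 9 h at 30 °C; higher score means more reporter readthrough which indicates perturbed polyadenylation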
CHT inh: human CHT choline transport inhibition. Q9GZV3. CHT-expressing cells, membrane potential dye, choline response; hits give low values. B-score at 10 µM. 310,000 tested, 0.86% active;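 active means B-score over 3 SD under the library average, and starting fluorescence ratio not unusually high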;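 further: choline stimulus applied at its EC90 after an EC20 pre-addition; B-score computed on integrated fluorescence ratio after choline addition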
Target sequence (Q9GZV3 whole entry, looked up): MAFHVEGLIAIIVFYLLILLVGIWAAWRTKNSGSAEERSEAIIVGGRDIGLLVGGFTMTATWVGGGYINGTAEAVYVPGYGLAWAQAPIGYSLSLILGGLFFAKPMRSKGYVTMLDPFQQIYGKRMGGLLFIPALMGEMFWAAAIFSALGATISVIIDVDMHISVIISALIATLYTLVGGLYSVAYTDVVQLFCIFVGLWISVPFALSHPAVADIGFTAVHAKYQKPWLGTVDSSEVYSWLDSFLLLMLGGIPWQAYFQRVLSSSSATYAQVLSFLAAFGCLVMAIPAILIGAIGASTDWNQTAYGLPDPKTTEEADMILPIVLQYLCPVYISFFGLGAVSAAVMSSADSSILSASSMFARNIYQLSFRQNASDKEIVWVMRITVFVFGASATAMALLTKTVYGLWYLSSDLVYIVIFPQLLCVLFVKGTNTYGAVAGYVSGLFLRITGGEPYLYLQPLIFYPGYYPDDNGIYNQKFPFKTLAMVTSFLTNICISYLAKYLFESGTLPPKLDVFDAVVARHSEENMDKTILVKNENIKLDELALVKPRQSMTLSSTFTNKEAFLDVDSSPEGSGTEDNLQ
T cruzi repl: blocks replication of Trypanosoma cruzi; inhibition, % (no concentration beside the values); T. cruzi beta-gal in NIH3T3, luminescence, 90 h; AID 1885; 300,000 tested, 1.4% active;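 active means mean inhibition across valid replicates above about 55%, limit read from the data; inconclusive means mean below that limit but half or more replicates reach it; inactive means mean below it, under half of replicates reach it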;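 further: signal also drops with host cell toxicity which is not excluded here; higher percent means less beta-gal luminescence so fewer parasites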
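System: NIH/3T3 fibroblasts plus reporter T. cruzi. Medium: DMEM plus 2% FBS. Probe or stimulus: 5000 reporter trypomastigotes per well. Compound: single 50 nL compound addition per well in DMSO. Incubation: co-culture of at least 90 h after 3 h attachment. Detection: GalScreen β-gal luminescence, detergent lysis, 60 min. Evaluation: parasite load inhibition, %.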
CHT PAM: allosteric activators of human choline transporter CHT; Q9GZV3; AID 488977; 310,000 tested, 0.49% active; B-score at 10 µM; CHT-expressing cells, membrane potential dye, choline EC20; hits give high values; LV-AA mutant CHT in HEK293 cells;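 active means initial fluorescence not abnormally high and integrated response B-score, plate-corrected, over 3 SD above library mean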
Numbers stand for hits.

For CCC(C)NC(=S)Nc1ccc2nc(N3CCOCC3)cc(C)c2c1 (stereo not given) the results were PolyA inh inactive, CHT inh inactive, T cruzi repl inactive and CHT PAM inactive.
CCOC(=O)c1ccc(N2CCN(c3ccccc3F)CC2)c(NC(=O)Nc2cccc(OC)c2)c1 was read as PolyA inh inactive, CHT inh inactive, T cruzi repl 70 and CHT PAM inactive.
Screening O=c1[nH]c(C2CCN(S(=O)(=O)c3cccc([N+](=O)[O-])c3)CC2)nc2c1nnn2Cc1ccccc1 returned PolyA inh inactive, CHT inh inactive, T cruzi repl inactive and CHT PAM inactive.
For CCN(Cc1ccccc1)S(=O)(=O)c1cc(C(=O)NCCCN(C)C)ccc1OC the results were PolyA inh inactive, CHT inh inactive, T cruzi repl inactive and CHT PAM inactive.
Screening CSc1ccc(COC(=O)CCS(=O)(=O)c2ccc(C)cc2)cc1 returned PolyA inh inactive, CHT inh inactive, T cruzi repl inactive and CHT PAM inactive.
`C=CCNC(=O)O/N=C/c1csc([N+](=O)[O-])c1` gave PolyA inh inactive, CHT inh inactive, T cruzi repl 57 and CHT PAM inactive.
Screening COc1ccccc1C(=O)Nc1ccc(Cc2ccncc2)cc1 returned PolyA inh inactive, CHT inh inactive, T cruzi repl inactive and CHT PAM inactive.
CC(=S)/C=C1\Sc2ccccc2N1C was read as PolyA inh inactive, CHT inh inactive, T cruzi repl 69 and CHT PAM inactive.
For COC(=O)C1CCN(C(=O)CN(C)Cc2ccc(C(C)(C)C)cc2)CC1 the results were PolyA inh inactive, CHT inh inactive, T cruzi repl 67 and CHT PAM inactive.
For COCCCn1c(=O)c2ccccc2n(CC(=O)NC2CCCCC2)c1=O the results were PolyA inh inactive, CHT inh inactive, T cruzi repl inactive and CHT PAM inactive.
CCOC(=O)c1c(CN(C)C)n(-c2ccccc2)c2cc(Br)c(OC)cc12 was read as PolyA inh inactive, CHT inh inactive, T cruzi repl inactive and CHT PAM inactive.
`CC(=O)NC(c1ccc(Cl)cc1Cl)c1ccc2cccnc2c1O` (stereo not given) gave PolyA inh inactive, CHT inh inactive, T cruzi repl 62 and CHT PAM inactive.
O=C(Nc1cc(Oc2ccccc2)cc([N+](=O)[O-])c1)C12CC3CC(C1)CC(n1cnc(Cl)n1)(C3)C2 was read as PolyA inh inactive, CHT inh inactive, T cruzi repl 62 and CHT PAM inactive.
For CCCCN(CC)CCCNC(=S)Nc1ccc2nc(N3CCN(CC)CC3)cc(C)c2c1 the results were PolyA inh inactive, CHT inh -11, T cruzi repl inactive and CHT PAM inactive.
For CN(C)CCCNC(=O)c1ccc(-c2ccccc2)cc1 the results were PolyA inh inactive, CHT inh inactive, T cruzi repl inactive and CHT PAM inactive.
Screening CN(C)c1nc(-c2ccccc2)c2cc(Cl)ccc2n1 returned PolyA inh inactive, CHT inh inactive, T cruzi repl inactive and CHT PAM inactive.
`CC(C)CC(=O)Nc1nnc(S(=O)(=O)N2CCc3ccccc32)s1` gave PolyA inh inactive, CHT inh inactive, T cruzi repl inactive and CHT PAM inactive.
CC(=O)O[C@]1(C(C)=O)CC[C@H]2[C@@H]3C=CC4=CC(=O)C=C[C@]4(C)[C@H]3CC[C@@]21C was read as PolyA inh inactive, CHT inh inactive, T cruzi repl inactive and CHT PAM inactive.
`O=C(N/N=C\c1c(O)ccc2ccccc12)c1ccc(S(=O)(=O)N2CCCCC2)cc1` gave PolyA inh inactive, CHT inh inactive, T cruzi repl 58 and CHT PAM inactive.
Screening O=C1CC(NS(=O)(=O)c2ccc([N+](=O)[O-])cc2)CN1c1cccc(F)c1 (stereo not given) returned PolyA inh inactive, CHT inh inactive, T cruzi repl 65 and CHT PAM inactive.
`COc1ccc(C(NC(C)=O)c2cc(Cl)c3cccnc3c2O)cc1OC` (stereo not given) gave PolyA inh inactive, CHT inh inactive, T cruzi repl 57.5 and CHT PAM inactive.
Screening CCCN(C(=O)c1cn(C)c(=O)c2ccccc12)c1ccccc1C returned PolyA inh inactive, CHT inh inactive, T cruzi repl inactive and CHT PAM inactive.
`CC(C)CCSc1nc(N2CCOCC2)c2c(c1C#N)CC(C)(C)OC2` gave PolyA inh inactive, CHT inh inactive, T cruzi repl 67.5 and CHT PAM inactive.
